Active and inactive are the calls of the source. No cut-off for these calls is given here.
Columns and labels:
[1] = tested on: A2780; assay: Antitumor activity against human A2780 cells xenografted in iv dosed BALB/c nu/nu mouse assessed as inhibition of tumor growth administered QD for 10 consecutive days measured every 3 days post last dose; assay type: functional, organism-based
Procedure, shortened: (§1)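 Human tumor xenografts (A2780 ovarian, HCT-116 colon, BX-PC3 pancreatic) in mice. Compound dissolved in 5% dextrose and given iv once daily for 10 consecutive days; A2780 curves show dosing from day 8. Doses were 10, 20 and 30 mg/kg for A2780, and 10 and 20 mg/kg for HCT-116 and BX-PC3. Controls received vehicle. Tumor growth inhibition taken at end of treatment; body weight tracked.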

[2] = tested on: COLO 205; assay: Antiproliferative activity against human COLO205 cells after 72 hrs by SRB assay; assay type: functional, cell-based; conditions: COLO 205, 72 h
[3] = tested on: A2780; assay: Antitumor activity against human A2780 cells xenografted in BALB/c nu/nu mouse assessed as inhibition of tumor growth at 30 mg/kg, iv QD for 10 consecutive days measured every 3 days post last dose; assay type: functional; procedure, shortened: as §1
[4] = tested on: HCT-116; assay: Antitumor activity against human HCT116 cells xenografted in BALB/c nu/nu mouse assessed as inhibition of tumor growth at 20 mg/kg, iv QD for 10 consecutive days measured every 3 days post last dose; assay type: functional; conditions: HCT-116, read-out: INH; procedure, shortened: as §1
[5] = tested on: BXPC-3; assay: Antitumor activity against human BxPC3 cells xenografted in BALB/c nu/nu mouse assessed as inhibition of tumor growth at 20 mg/kg, iv QD for 10 consecutive days measured every 3 days post last dose; assay type: functional; procedure, shortened: as §1
[6] = target: T1, Cyclin-dependent kinase (Homo sapiens) (UniProt P06493+P11802+P24941+Q00535+Q00534+P50613+Q00526+Q00536+Q07002+P49336+Q00537+P21127+Q96Q40+Q9BWU1+O94921+P50750+Q15131+Q14004+Q8IZL9+Q9NYV4); assay: Inhibition of CDK in human A2780 cells assessed as accumulation of hypophosphorylated form of retinoblastoma protein at 1 uM by immunohistochemistry; assay type: cell-based
[7] = Antiproliferative activity against human C-433 cells after 72 hrs by SRB assay; assay type: functional, cell-based; conditions: C-433, 72 h
[8] = tested on: MCF7; assay: Antiproliferative activity against human MCF7 cells after 72 hrs by SRB assay; assay type: functional, cell-based; conditions: MCF7, 72 h
[9] = tested on: A2780; assay: Cell cycle arrest in human A2780 cells assessed as accumulation at sub-G1 phase at 3 uM after 24 hrs by FACS analysis; assay type: functional
Procedure, shortened: (§2)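 A2780 cells (ECACC) seeded at 25000 cells/cm² in RPMI 1640, pH 7.4, with 10% FBS, 2 mM L-glutamine and penicillin–streptomycin, at 37 °C in 5% CO₂. After 24 h, treated for 24 h at 1 and 3 µM. Floating and trypsinised adherent cells pooled, PBS-washed, and DNA content analysed by flow cytometry.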

[10] = tested on: A2780; assay: Inhibition of cellular DNA synthesis in human A2780 cells assessed as BrdU incorporation into nuclear DNA at 1 uM after 24 hrs by Hoechst 33342 staining-based microscopic analysis; assay type: functional; set-up: scale not given: the % may be the effect or the level left
Procedure, shortened: (§3)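 A2780 human ovarian adenocarcinoma cells were seeded at 25000 cells/cm² in RPMI 1640 pH 7.4 with 10% FBS, 2 mM L-glutamine and penicillin–streptomycin. They were kept at 37 °C in 5% CO₂. After 24 h they were exposed to compound for 24 h. Floating and adherent cells were harvested with trypsin/EDTA, washed in PBS, and split for flow cytometry, immunoblot and BrdU incorporation.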

[11] = tested on: A2780; assay: Cell cycle arrest in human A2780 cells assessed as accumulation at G2/M phase at 3 uM after 24 hrs by FACS analysis; assay type: functional; procedure, shortened: as §2
[12] = tested on: HCT-116; assay: Antitumor activity against human HCT116 cells xenografted in iv dosed BALB/c nu/nu mouse assessed as inhibition of tumor growth administered QD for 10 consecutive days measured every 3 days post last dose; assay type: functional, organism-based; procedure, shortened: as §1
[13] = Inhibition of PDGFR by scintillation proximity assay
[14] = tested on: A2780; assay: Inhibition of cellular DNA synthesis in human A2780 cells assessed as BrdU incorporation into nuclear DNA at 3 uM after 24 hrs by Hoechst 33342 staining-based microscopic analysis; assay type: functional; set-up: scale not given: the % may be the effect or the level left; procedure, shortened: as §3
[15] = Inhibition of CK2 by scintillation proximity assay
[16] = tested on: A2780; assay: Cell cycle arrest in human A2780 cells assessed as accumulation at G0/G1 phase at 1 uM after 24 hrs by FACS analysis; assay type: functional; procedure, shortened: as §2
[17] = Inhibition of NIM by scintillation proximity assay
[18] = tested on: PC-3; assay: Antiproliferative activity against human PC3 cells after 72 hrs by SRB assay; assay type: functional, cell-based; conditions: PC-3, 72 h
[19] = tested on: DU-145; assay: Antiproliferative activity against human DU145 cells after 72 hrs by SRB assay; assay type: functional, cell-based; conditions: DU-145, 72 h
[20] = tested on: A-375; assay: Antiproliferative activity against human A375 cells after 72 hrs by SRB assay; assay type: functional, cell-based; conditions: A-375, 72 h
[21] = target: T1, Cyclin-dependent kinase (Homo sapiens); assay: Inhibition of CDK in human A2780 cells assessed as accumulation of hypophosphorylated form of retinoblastoma protein at 3 uM by immunohistochemistry; assay type: cell-based
[22] = target: T1, Cyclin-dependent kinase (Homo sapiens); assay: Inhibition of CDK in human A2780 cells assessed as reduction of hyperphosphorylated form of retinoblastoma protein at 1 uM by immunohistochemistry; assay type: cell-based
[23] = Inhibition of SULU1 by scintillation proximity assay
[24] = tested on: A2780; assay: Antitumor activity against human A2780 cells xenografted in iv dosed BALB/c nu/nu mouse assessed as reduction of BrdU incorporation into cellular DNA at 30 mg/kg, iv for 5 days by immunohistochemistry
[25] = tested on: Mus musculus; assay: Inhibition of CDK in human A2780 cells xenografted in iv dosed BALB/c nu/nu mouse assessed as reduction of hyperphosphorylated form of retinoblastoma protein at 30 mg/kg, iv for 5 days by immunohistochemistry; assay type: functional, organism-based; set-up: dose 30 mg/kg
Procedure, shortened: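 Mice bearing A2780 xenografts given 30 mg/kg iv for 5 days; vehicle controls. Tumors analysed by immunohistochemistry for BrdU and phospho-pRb positive cells. For BrdU, sections were denatured and pretreated with 4 N HCl and proteinase K, then stained with the Dako ARK kit and counterstained with hematoxylin. Automated quantitative image analysis done by two observers.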

[26] = tested on: BXPC-3; assay: Antiproliferative activity against human BxPC3 cells after 72 hrs by SRB assay; assay type: functional, cell-based; conditions: BXPC-3, 72 h
[27] = tested on: A2780; assay: Antiproliferative activity against human A2780 cells after 72 hrs by CellTiter-Glo luminescence assay; conditions: A2780, 72 h
[28] = tested on: A2780; assay: Cell cycle arrest in human A2780 cells assessed as accumulation at G2/M phase at 1 uM after 24 hrs by FACS analysis; assay type: functional; procedure, shortened: as §2
[29] = Inhibition of STK2 by scintillation proximity assay
[30] = tested on: HCT-116; assay: Antiproliferative activity against human HCT116 cells after 72 hrs by SRB assay; assay type: functional, cell-based; conditions: HCT-116, 72 h
[31] = tested on: A2780; assay: Cell cycle arrest in human A2780 cells assessed as accumulation at S phase at 1 uM after 24 hrs by FACS analysis; assay type: functional; procedure, shortened: as §2
[32] = target: T1, Cyclin-dependent kinase (Homo sapiens); assay: Inhibition of CDK in human A2780 cells assessed as reduction of hyperphosphorylated form of retinoblastoma protein at 3 uM by immunohistochemistry; assay type: cell-based
[33] = tested on: A2780; assay: Cell cycle arrest in human A2780 cells assessed as accumulation at G0/G1 phase at 3 uM after 24 hrs by FACS analysis; assay type: functional; procedure, shortened: as §2
[34] = tested on: A2780; assay: Cell cycle arrest in human A2780 cells assessed as accumulation at S phase at 3 uM after 24 hrs by FACS analysis; assay type: functional; procedure, shortened: as §2

IC50 [2]: 188 nM
Activity [6]: Active
IC50 [8]: 1280 nM
IC50 [13]: > 10000 nM
IC50 [15]: > 10000 nM
IC50 [17]: > 10000 nM
IC50 [18]: 601 nM
IC50 [19]: 303 nM
IC50 [20]: 396 nM
Activity [21]: Active
Activity [22]: Active
IC50 [23]: > 10000 nM
IC50 [26]: 3440 nM
IC50 [27]: 90 nM
IC50 [29]: > 10000 nM
IC50 [30]: 163 nM
Activity [32]: Active
Compound: CC(C)CC(=O)Nc1n[nH]c2c1CN(C(=O)C1CCN(C)CC1)C2(C)C [PHA-793887]
Activity [1]: Dose-dependent effect
inhibition in vivo at 30 mg/kg [3]: 76%
inhibition in vivo at 20 mg/kg [4]: 81%
inhibition in vivo at 20 mg/kg [5]: 84%
IC50 [7]: 285 nM
Activity [9]: 26.2%
Activity [10]: -85%
Activity [11]: 263%
Activity [12]: Dose-dependent effect
Activity [14]: -100%
Activity [16]: 25%
Activity [24]: Active
Activity [25]: Active
Activity [28]: 62%
Activity [31]: -76%
Activity [33]: -11%
Activity [34]: -48%

Reference: ChEMBL document CHEMBL1157586 (Bioorg Med Chem, 2010)
